From ChEMBL document CHEMBL2146369, “Oxazolo[3,2-a]pyridine. A new structural scaffold for the reversal of multi-drug resistance in Leishmania” (Bioorg Med Chem Lett, 2012)
Active and inactive are the calls of the source. No cut-off for these calls is given here.

Key:
[1] = tested on: THP-1; assay: Cytotoxicity against PMA-stimulated human THP1 cells after 72 hrs by MTT assay; assay type: cell-based; conditions: THP-1, 72 h
Method in brief: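 THP-1 cells grown at 37 °C, 5% CO2 in RPMI-1640 with 10% iFBS, […], penicillin and streptomycin. Differentiated to macrophages with 20 ng/mL PMA for 48 h, then 24 h in fresh medium. MTT viability assay run as for parasites but incubated at 37 °C. IC50 determined.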

[2] = tested on: Leishmania tropica; assay: Potentiation of miltefosine-induced antileishmanial activity against promastigotes of multidrug-resistant Leishmania tropica assessed as fold decrease in miltefosine IC50 at 6 uM after 72 hrs by MTT assay; assay type: functional
Method in brief: (§1)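 MDR L. tropica promastigotes given increasing DNM or miltefosine concentrations, with or without 6 µM modulator, for 72 h at 28 °C. Viability measured by MTT absorbance at 540 nm. IC50 taken for each condition. Reversal index is drug IC50 without modulator divided by IC50 with it. Three independent experiments.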

[3] = tested on: Leishmania tropica; assay: Potentiation of daunomycin-induced antileishmanial activity against promastigotes of multidrug-resistant Leishmania tropica at 3 to 8 uM after 72 hrs by MTT assay; assay type: functional, organism-based
[4] = tested on: Leishmania tropica; assay: Potentiation of daunomycin-induced antileishmanial activity against promastigotes of multidrug-resistant Leishmania tropica assessed as fold decrease in daunomycin IC50 at 6 uM after 72 hrs by MTT assay; assay type: functional; method in brief: as §1
[5] = tested on: Leishmania tropica; assay: Antileishmanial activity against promastigotes of wild type Leishmania tropica LRC after 72 hrs by MTT assay; assay type: functional, organism-based
Method in brief: (§2)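 Promastigotes of wild-type L. tropica LRC clone or DNM-selected MDR line (kept in 150 µM DNM or 30 µM MLF), grown at 28 °C in modified RPMI 1640 with 20% heat-inactivated FBS. Exposed to compounds without DNM for 72 h at 28 °C. Viability read by MTT absorbance at 540 nm, expressed relative to untreated parasites.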

[6] = tested on: Leishmania tropica; assay: Resistance ratio of IC50 for multidrug-resistant Leishmania tropica and IC50 for wild type Leishmania tropica LRC; assay type: functional
Method in brief: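 DNM-selected MDR and parental wild-type L. tropica promastigotes treated with increasing drug concentrations for 72 h at 28 °C. Viability read by MTT at 540 nm. Ratio of MDR IC50 to parental IC50 calculated.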

[7] = tested on: Leishmania tropica; assay: Antileishmanial activity against promastigotes of multidrug-resistant Leishmania tropica after 72 hrs by MTT assay; assay type: functional, organism-based; method in brief: as §2

COC(=O)C1=C(C)N2C[C@@H](C)O[C@]2(C)[C@H](C(=O)OC(C)(C)C)[C@H]1c1cccc(Cl)c1
IC50 [1]: > 400 µM
fold change (FC) [2]: 8.7

COC(=O)C1=C(C)N2CCO[C@@]2(C)[C@@H](C(=O)OCc2ccccc2)[C@@H]1c1cccc(Cl)c1 (racemic)
IC50 [1]: > 400 µM

COC(=O)C1=C(C)N2CCS[C@@]2(C)[C@@H](C(=O)OC)[C@@H]1c1cccc(Cl)c1 (racemic)
Activity [3]: Active
fold change (FC) [4]: 2.2
IC50 [1]: > 400 µM
fold change (FC) [2]: 3.5

COC(=O)C1=C(C)N2C[C@H](C)O[C@@]2(C)[C@@H](C(=O)OC)[C@@H]1c1cccc(Cl)c1
fold change (FC) [4]: >6
IC50 [1]: > 400 µM

COc1cccc2c1C(=O)c1c(O)c3c(c(O)c1C2=O)C[C@@](O)(C(C)=O)C[C@@H]3O[C@H]1C[C@H](N)[C@H](O)[C@H](C)O1 [DAUNORUBICIN]
IC50 [5]: 2.8 µM
Ratio IC50 [6]: 64
IC50 [1]: 26.9 µM
IC50 [7]: 180 µM

COC(=O)C1=C(C)N2C(=O)[C@H](C)O[C@@]2(C)[C@@H](C(=O)OC)[C@@H]1c1cccc(Cl)c1 (racemic)
IC50 [1]: > 400 µM

COC(=O)C1=C(C)N2CCO[C@@]2(C)[C@@H](C(=O)OCc2ccccc2)[C@@H]1c1cccc([N+](=O)[O-])c1 (racemic)
IC50 [1]: > 400 µM

C=CCOC(=O)[C@H]1[C@H](c2cccc(Cl)c2)C(C(=O)OC)=C(C)N2CCO[C@@]12C (racemic)
fold change (FC) [4]: >5

COC(=O)C1=C(C)N2CCO[C@@]2(C)[C@@H](C(=O)OC)[C@@H]1c1ccc[nH]1 (racemic)
Activity [3]: Active
fold change (FC) [4]: 1.3
IC50 [1]: > 400 µM
fold change (FC) [2]: 1.9

COC(=O)C1=C(C)N2CCO[C@@]2(C)[C@@H](C(=O)OC)[C@@H]1c1cccc([N+](=O)[O-])c1 (racemic)
Activity [3]: Active
fold change (FC) [4]: 3.9
IC50 [1]: > 400 µM
fold change (FC) [2]: 3.4

CCCCCCCCCCCCCCCCOP(=O)([O-])OCC[N+](C)(C)C [MILTEFOSINE]
IC50 [5]: 10.9 µM
Ratio IC50 [6]: 22
IC50 [1]: 7 µM
IC50 [7]: 240 µM

COC(=O)C1=C(C)N2CCCO[C@@]2(C)[C@@H](C(=O)OC)[C@@H]1c1cccc(Cl)c1 (racemic)
Activity [3]: Active
fold change (FC) [4]: 3.2
IC50 [1]: > 400 µM
fold change (FC) [2]: 1.5

COC(=O)C1=C(C)N2CCO[C@@]2(C)[C@@H](C(=O)OC)[C@@H]1c1ccco1 (racemic)
IC50 [1]: > 400 µM

CC(=O)O[C@H]1C[C@](C)(O)[C@]23OC(C)(C)[C@H](C[C@H](OC(=O)c4ccco4)[C@]2(C)[C@H]1OC(C)=O)[C@H]3OC(=O)c1ccco1
fold change (FC) [4]: 4.7
fold change (FC) [2]: 6

COC(=O)C1=C(C)N2CCO[C@@]2(C)[C@@H](CO)[C@@H]1c1cccc([N+](=O)[O-])c1 (racemic)
IC50 [1]: > 400 µM
